ChEMBL document CHEMBL4689842, “EUbOPEN Chemogenomics Library wave 1” (2021)

Experiments:
Type in all cases: toxicity, cell-based
U2OS = experiment: Incucyte cell viability with U2OS; conditions: human, 10 µM, compound concentration 10 uM; further: filed as whole numbers so only -1 and 0 and 1 occur
Fibroblast = experiment: Multiplex assay against human fibroblast
Method in brief: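 On a CQ1 microscope at 37°C and 5% CO2, live cells were imaged after compound addition. They had been stained at seeding with Hoechst33342, BioTracker Green Microtubule Cytoskeleton Dye, MitoTracker Red and Annexin V Alexa Fluor 680. CellPathfinder machine-learning gating assigned cells to Hoechst high-intensity objects or normal cells, normal cells to healthy, pyknosed or fragmented nuclei, and pyknosed cells to mitotic or apoptotic. Tubulin, mitochondrial-mass and membrane-permeability phenotypes are per cents of healthy-nucleus cells.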

HEK-293T = experiment: Incucyte cell viability with HEK293T; conditions: human, 10 µM, compound concentration 10 uM; further: filed as whole numbers so only -1 and 0 and 1 occur
[1] = 6 h, replicate number 1, timepoint 6 hours
[2] = 12 h, replicate number 1, timepoint 12 hours
[3] = 18 h, replicate number 1, timepoint 18 hours
[4] = 24 h, replicate number 1, timepoint 24 hours
[5] = 12 h, 1 µM, compound concentration 1 uM, replicate 1
[6] = 12 h, 1 µM, compound concentration 1 uM, replicate 2
[7] = 12 h, 10 µM, compound concentration 10 uM, replicate 1
[8] = 12 h, 10 µM, compound concentration 10 uM, replicate 2
[9] = 24 h, 1 µM, compound concentration 1 uM, replicate 1
[10] = 24 h, 1 µM, compound concentration 1 uM, replicate 2
[11] = 24 h, 10 µM, compound concentration 10 uM, replicate 1
[12] = 24 h, 10 µM, compound concentration 10 uM, replicate 2

Q: Which “Growth Rate” value (U2OS; 0 h, replicate number 1, timepoint 0 hours) does the source give for COc1cc2c(Nc3ccc(NC(=O)c4ccccc4)cc3)ncnc2cc1OCCCN1CCOCC1 here?
A: Its value is 1.

Q: What about the “Growth Rate” value (U2OS; [1]) of the same compound?
A: The value was 1.

Q: And the “Growth Rate” value (U2OS; [2])?
A: Its value is 0.

Q: And the “Growth Rate” value (U2OS; [3])?
A: Its value is 0.

Q: What about the “Growth Rate” value (U2OS; 18 h, replicate number 2, timepoint 18 hours) of the same compound?
A: The value was 1.

Q: What about the “Growth Rate” value (U2OS; [4]) of the same compound?
A: Its value is 0.

Q: What about the “Growth Rate” value (U2OS; 24 h, replicate number 2, timepoint 24 hours) of the same compound?
A: The value was 1.

Q: What about the “Population Apoptotic (%)” value (Fibroblast; [5]) of the same compound?
A: Its value is 55%.

Q: And the “Population Fragmented Nuclei (%)” value (Fibroblast; [5])?
A: Its value is 25%.

Q: What about the “Population Healthy Nuclei (%)” value (Fibroblast; [5]) of the same compound?
A: The value was 53%.

Q: And the “Population Hoechst High Intensity Objects (%)” value (Fibroblast; [5])?
A: The value was 35%.

Q: And the “Population Membrane Permeable-Phenotype (%)” value (Fibroblast; [5])?
A: Its value is 9%.

Q: What about the “Population Mitochondria Different-Phenotype (%)” value (Fibroblast; [5]) of the same compound?
A: Its value is 10%.

Q: What about the “Population Mitotic Cells (%)” value (Fibroblast; [5]) of the same compound?
A: Its value is 44%.

Q: What about the “Population Normal (%)” value (Fibroblast; [5]) of the same compound?
A: The value was 64%.

Q: And the “Population Pyknosed Nuclei (%)” value (Fibroblast; [5])?
A: Its value is 20%.

Q: What about the “Population Tubulin-Different-Phenotype (%)” value (Fibroblast; [5]) of the same compound?
A: The value was 41%.

Q: And the “Total Cell Count” value (Fibroblast; [5])?
A: The value was 470.

Q: And the “Population Apoptotic (%)” value (Fibroblast; [6])?
A: The value was 33%.

Q: What about the “Population Fragmented Nuclei (%)” value (Fibroblast; [6]) of the same compound?
A: The value was 44%.

Q: What about the “Population Healthy Nuclei (%)” value (Fibroblast; [6]) of the same compound?
A: Its value is 46%.

Q: What about the “Population Hoechst High Intensity Objects (%)” value (Fibroblast; [6]) of the same compound?
A: Its value is 30%.

Q: And the “Population Membrane Permeable-Phenotype (%)” value (Fibroblast; [6])?
A: The value was 22%.

Q: What about the “Population Mitochondria Different-Phenotype (%)” value (Fibroblast; [6]) of the same compound?
A: Its value is 12%.

Q: What about the “Population Mitotic Cells (%)” value (Fibroblast; [6]) of the same compound?
A: The value was 66%.

Q: What about the “Population Normal (%)” value (Fibroblast; [6]) of the same compound?
A: Its value is 69%.

Q: What about the “Population Pyknosed Nuclei (%)” value (Fibroblast; [6]) of the same compound?
A: Its value is 8%.

Q: And the “Population Tubulin-Different-Phenotype (%)” value (Fibroblast; [6])?
A: Its value is 64%.

Q: And the “Total Cell Count” value (Fibroblast; [6])?
A: Its value is 97.

Q: And the “Population Apoptotic (%)” value (Fibroblast; [7])?
A: The value was 82%.

Q: And the “Population Fragmented Nuclei (%)” value (Fibroblast; [7])?
A: Its value is 39%.

Q: What about the “Population Healthy Nuclei (%)” value (Fibroblast; [7]) of the same compound?
A: Its value is 49%.

Q: What about the “Population Hoechst High Intensity Objects (%)” value (Fibroblast; [7]) of the same compound?
A: The value was 19%.

Q: What about the “Population Membrane Permeable-Phenotype (%)” value (Fibroblast; [7]) of the same compound?
A: The value was 9%.

Q: What about the “Population Mitochondria Different-Phenotype (%)” value (Fibroblast; [7]) of the same compound?
A: The value was 5%.

Q: And the “Population Mitotic Cells (%)” value (Fibroblast; [7])?
A: Its value is 17%.

Q: What about the “Population Normal (%)” value (Fibroblast; [7]) of the same compound?
A: Its value is 80%.

Q: And the “Population Pyknosed Nuclei (%)” value (Fibroblast; [7])?
A: Its value is 11%.

Q: What about the “Population Tubulin-Different-Phenotype (%)” value (Fibroblast; [7]) of the same compound?
A: The value was 4%.

Q: What about the “Total Cell Count” value (Fibroblast; [7]) of the same compound?
A: Its value is 250.

Q: And the “Population Apoptotic (%)” value (Fibroblast; [8])?
A: Its value is 0%.

Q: What about the “Population Fragmented Nuclei (%)” value (Fibroblast; [8]) of the same compound?
A: Its value is 70%.

Q: What about the “Population Healthy Nuclei (%)” value (Fibroblast; [8]) of the same compound?
A: Its value is 27%.

Q: What about the “Population Hoechst High Intensity Objects (%)” value (Fibroblast; [8]) of the same compound?
A: The value was 41%.

Q: And the “Population Membrane Permeable-Phenotype (%)” value (Fibroblast; [8])?
A: Its value is 0%.

Q: What about the “Population Mitochondria Different-Phenotype (%)” value (Fibroblast; [8]) of the same compound?
A: Its value is 7%.

Q: What about the “Population Mitotic Cells (%)” value (Fibroblast; [8]) of the same compound?
A: Its value is 100%.

Q: And the “Population Normal (%)” value (Fibroblast; [8])?
A: The value was 58%.

Q: And the “Population Pyknosed Nuclei (%)” value (Fibroblast; [8])?
A: Its value is 2%.

Q: What about the “Population Tubulin-Different-Phenotype (%)” value (Fibroblast; [8]) of the same compound?
A: The value was 7%.

Q: And the “Total Cell Count” value (Fibroblast; [8])?
A: The value was 82.

Q: And the “Population Apoptotic (%)” value (Fibroblast; [9])?
A: The value was 61%.

Q: And the “Population Fragmented Nuclei (%)” value (Fibroblast; [9])?
A: Its value is 26%.

Q: And the “Population Healthy Nuclei (%)” value (Fibroblast; [9])?
A: Its value is 47%.

Q: What about the “Population Hoechst High Intensity Objects (%)” value (Fibroblast; [9]) of the same compound?
A: The value was 46%.

Q: And the “Population Membrane Permeable-Phenotype (%)” value (Fibroblast; [9])?
A: Its value is 14%.

Q: And the “Population Mitochondria Different-Phenotype (%)” value (Fibroblast; [9])?
A: The value was 17%.

Q: And the “Population Mitotic Cells (%)” value (Fibroblast; [9])?
A: Its value is 38%.

Q: And the “Population Normal (%)” value (Fibroblast; [9])?
A: Its value is 53%.

Q: What about the “Population Pyknosed Nuclei (%)” value (Fibroblast; [9]) of the same compound?
A: Its value is 26%.

Q: What about the “Population Tubulin-Different-Phenotype (%)” value (Fibroblast; [9]) of the same compound?
A: The value was 59%.

Q: And the “Total Cell Count” value (Fibroblast; [9])?
A: The value was 391.

Q: What about the “Population Apoptotic (%)” value (Fibroblast; [10]) of the same compound?
A: Its value is 58%.

Q: And the “Population Fragmented Nuclei (%)” value (Fibroblast; [10])?
A: The value was 34%.

Q: What about the “Population Healthy Nuclei (%)” value (Fibroblast; [10]) of the same compound?
A: The value was 42%.

Q: And the “Population Hoechst High Intensity Objects (%)” value (Fibroblast; [10])?
A: The value was 41%.

Q: What about the “Population Membrane Permeable-Phenotype (%)” value (Fibroblast; [10]) of the same compound?
A: The value was 23%.

Q: And the “Population Mitochondria Different-Phenotype (%)” value (Fibroblast; [10])?
A: The value was 33%.

Q: And the “Population Mitotic Cells (%)” value (Fibroblast; [10])?
A: Its value is 41%.

Q: What about the “Population Normal (%)” value (Fibroblast; [10]) of the same compound?
A: The value was 58%.

Q: And the “Population Pyknosed Nuclei (%)” value (Fibroblast; [10])?
A: The value was 24%.

Q: And the “Population Tubulin-Different-Phenotype (%)” value (Fibroblast; [10])?
A: Its value is 52%.

Q: And the “Total Cell Count” value (Fibroblast; [10])?
A: Its value is 85.

Q: What about the “Population Apoptotic (%)” value (Fibroblast; [11]) of the same compound?
A: The value was 76%.

Q: What about the “Population Fragmented Nuclei (%)” value (Fibroblast; [11]) of the same compound?
A: Its value is 31%.

Q: What about the “Population Healthy Nuclei (%)” value (Fibroblast; [11]) of the same compound?
A: The value was 55%.

Q: And the “Population Hoechst High Intensity Objects (%)” value (Fibroblast; [11])?
A: The value was 22%.

Q: What about the “Population Membrane Permeable-Phenotype (%)” value (Fibroblast; [11]) of the same compound?
A: The value was 6%.

Q: And the “Population Mitochondria Different-Phenotype (%)” value (Fibroblast; [11])?
A: Its value is 3%.

Q: And the “Population Mitotic Cells (%)” value (Fibroblast; [11])?
A: Its value is 24%.

Q: What about the “Population Normal (%)” value (Fibroblast; [11]) of the same compound?
A: Its value is 77%.

Q: And the “Population Pyknosed Nuclei (%)” value (Fibroblast; [11])?
A: The value was 13%.

Q: And the “Population Tubulin-Different-Phenotype (%)” value (Fibroblast; [11])?
A: The value was 5%.

Q: And the “Total Cell Count” value (Fibroblast; [11])?
A: The value was 248.

Q: What about the “Population Apoptotic (%)” value (Fibroblast; [12]) of the same compound?
A: The value was 66%.

Q: What about the “Population Fragmented Nuclei (%)” value (Fibroblast; [12]) of the same compound?
A: The value was 69%.

Q: What about the “Population Healthy Nuclei (%)” value (Fibroblast; [12]) of the same compound?
A: The value was 25%.

Q: What about the “Population Hoechst High Intensity Objects (%)” value (Fibroblast; [12]) of the same compound?
A: The value was 32%.

Q: And the “Population Membrane Permeable-Phenotype (%)” value (Fibroblast; [12])?
A: The value was 15%.

Q: And the “Population Mitochondria Different-Phenotype (%)” value (Fibroblast; [12])?
A: Its value is 7%.

Q: What about the “Population Mitotic Cells (%)” value (Fibroblast; [12]) of the same compound?
A: The value was 33%.

Q: And the “Population Normal (%)” value (Fibroblast; [12])?
A: Its value is 67%.

Q: And the “Population Pyknosed Nuclei (%)” value (Fibroblast; [12])?
A: Its value is 5%.

Q: What about the “Population Tubulin-Different-Phenotype (%)” value (Fibroblast; [12]) of the same compound?
A: Its value is 15%.

Q: And the “Total Cell Count” value (Fibroblast; [12])?
A: The value was 77.

Q: And the “Growth Rate” value (HEK-293T; [1])?
A: The value was 0.

Q: What about the “Growth Rate” value (HEK-293T; [2]) of the same compound?
A: The value was 0.

Q: And the “Growth Rate” value (HEK-293T; [3])?
A: The value was 0.

Q: And the “Growth Rate” value (HEK-293T; [4])?
A: The value was 0.
